In ChEMBL document CHEMBL3808278, “Design, Synthesis, and Biological Evaluation of Imidazo[1,5-a]quinoline as Highly Potent Ligands of Central Benzodiazepine Receptors” (J Med Chem, 2016):
Activity calls are given as the source filed them. The calls are words filed in the database; no cut-off is given here.

Key:
Bos taurus [1] = species: Bos taurus; assay: Displacement of [3H]-flumazenil from central-type benzodiazepine receptor in bovine cortical membrane at 1000 nM after 90 mins by liquid-phase scintillation beta-counting method; assay type: cell membranes
How it was run: (§1)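 Competition binding against radiolabelled antagonist [3H]flumazenil in cortical membranes (bovine; human where listed); Ki reported as mean ± SEM of three independent determinations.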

[2] = Displacement of [3H]-flumazenil from central-type benzodiazepine receptor in bovine cortical membrane after 90 mins by liquid-phase scintillation beta-counting method; assay type: cell membranes, Bos taurus; how it was run: as §1
Bos taurus [3] = species: Bos taurus; assay: Selectivity ratio, ratio of Ki for central-type benzodiazepine receptor in bovine cortical membrane to Ki for central-type benzodiazepine receptor in bovine cortical membrane in presence of 50 uM of GABA; assay type: cell membranes
Mus musculus [4] = assay: Antiamnestic activity in mouse assessed as prevention of scopalamine-induced amnesia at 10 mg/kg, po administered 30 mins before test by passive avoidance test; assay type: functional, organism-based
How it was run: (§2)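 Passive avoidance in mice: compounds were given per os 30 min before the test, and scopolamine 1.5 mg kg-1 i.p. immediately after the punishment. Read-out was time recorded during the retention session. Values are mean ± SEM of at least 10 mice, compared with vehicle-treated animals.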

Mus musculus [5] = assay: Anxiolytic activity in mouse assessed as time spent in light box at 10 mg/kg, po administered 30 mins before test by light-dark box test; assay type: functional
How it was run: (§3)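 Light-dark box in mice measured time in the light compartment. Compounds were given per os 30 min before testing, and diazepam 1 mg kg-1 subcutaneously as reference. Values are mean ± SEM of at least 10 mice, compared with vehicle-treated animals.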

Rattus norvegicus [6] = species: Rattus norvegicus; assay: Inverse agonist activity at central-type benzodiazepine receptor in Sprague-Dawley rat cerebrocortical synaptoneurosomes assessed as decrease in 36Cl- flow after 10 secs by liquid-phase scintillation beta-counting method
Mus musculus [7] = assay: Neurotoxicity in mouse assessed as effect on neurological and muscular abilities at 10 mg/kg, po after 30 mins by Hole-Board test; assay type: toxicity, organism-based; details: in vivo, 0.5 h
How it was run: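 Hole-board test 30 min after oral dosing at 10 mg kg-1 counted movements (motor activity) and head inspections (exploratory activity). Values are mean ± SEM of at least 10 mice, compared with vehicle controls.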

Mus musculus [8] = assay: Antiamnestic activity in scopolamine induced mouse amnesia model assessed as time spent in light box at 1 mg/kg, po administered 30 mins before test by passive avoidance test; assay type: functional, organism-based; how it was run: as §2
Mus musculus [9] = assay: Antiamnestic activity in scopalamine-induced mouse amnesia model assessed as time spent in light box at 10 mg/kg, po administered 30 mins before test by passive avoidance test (reference value: 44.8 +/- 8.1 secs); assay type: functional; how it was run: as §2
Mus musculus [10] = species: Mus musculus; assay: Myorelaxant effect in mouse assessed as effect on motor coordination after 30 mins by rotarad test; assay type: organism-based; details: in vivo, 0.5 h
How it was run: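 Rota-rod test of motor coordination in mice, with compounds given per os 30 min before testing. Values are mean ± SEM of at least 10 mice.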

Mus musculus [11] = assay: Anxiolytic activity against mouse assessed as increase in time spent in light box at 10 mg/kg, po administered 30 mins before test by light-dark box test; assay type: functional, organism-based; how it was run: as §3
Rattus norvegicus [12] = species: Rattus norvegicus; assay: Antagonist activity at central-type benzodiazepine receptor in Sprague-Dawley rat cerebrocortical synaptoneurosomes assessed as decrease in 36Cl- flow after 10 secs by liquid-phase scintillation beta-counting method
Mus musculus [13] = assay: Anxiolytic activity in mouse assessed as time spent in light box at 30 mg/kg, po administered 30 mins before test by light-dark box test; assay type: functional; how it was run: as §3
Mus musculus [14] = assay: Antiamnestic activity in scopolamine induced mouse amnesia model assessed as time of retention session in light box at 30 mg/kg, po administered 30 mins before test by passive avoidance test (reference value: 44.8 +/- 8.1 secs); assay type: functional; how it was run: as §2
Mus musculus [15] = assay: Anxiolytic activity in mouse assessed as increase in time spent in light box at 1 mg/kg, po administered 30 mins before test by light-dark box test; assay type: functional, organism-based; how it was run: as §3
Mus musculus [16] = assay: Antiamnestic activity in scopolamine induced mouse amnesia model assessed as time spent in light box at 3 mg/kg, po administered 30 mins before test by passive avoidance test (reference value: 44.8 +/- 8.1 secs); assay type: functional; how it was run: as §2
Mus musculus [17] = assay: Anxiolytic activity in po dosed mouse assessed as increase in time spent in light box administered 30 mins before test by light-dark box test; assay type: functional, organism-based; how it was run: as §3
Mus musculus [18] = assay: Anxiolytic activity in mouse assessed as time spent in light box at 3 mg/kg, po administered 30 mins before test by light-dark box test; assay type: functional; how it was run: as §3
Mus musculus [19] = assay: Anxiolytic activity in mouse assessed as increase in time spent in light box at 1 mg/kg, sc administered 30 mins before test by light-dark box test; assay type: functional, organism-based
How it was run: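 Mice, light-dark box test for anxiolytic effect; agent given subcutaneously (1 mg kg-1) 30 min before testing; time in light box recorded; mean ± SEM of at least 10 mice; significance vs vehicle-treated mice.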

Brain [20] = assay: Neuroprotective activity against oxygen-glucose deprivation and reoxygenation-induced injury in Sprague-Dawley rat brain cortical slices assessed as maximum recovery in LDH release at 5 uM treated during 90 mins of reperfusion phase measured after 90 mins by spetrophotometric method; assay type: functional
How it was run: (§4)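 Rat brain cortical slices in ACSF underwent 30 min oxygen/glucose deprivation, then 90 min reoxygenated ACSF (reperfusion). Controls were kept 120 min in ACSF. Compounds (0.1–100 µM) were added only during reperfusion, and LDH release was measured. Data are means ± SEM of at least 4 experiments, analysed by ANOVA with Dunnett post test. The effective concentration is that giving the largest reduction, and recovery is the % reversion at that concentration.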

Brain [21] = assay: Neuroprotective activity against oxygen-glucose deprivation and reoxygenation-induced injury in Sprague-Dawley rat brain cortical slices assessed as maximum recovery in LDH release at 50 uM treated during 90 mins of reperfusion phase measured after 90 mins by spetrophotometric method; assay type: functional; how it was run: as §4
Rattus norvegicus [22] = species: Rattus norvegicus; assay: Partial agonist activity at central-type benzodiazepine receptor in Sprague-Dawley rat cerebrocortical synaptoneurosomes assessed as increase in 36Cl- influx after 10 secs by liquid-phase scintillation beta-counting method

Compound	Ki [2] [nM]	Ratio Ki (Bos taurus [3])	Activity (Mus musculus [4])	Time (Mus musculus [5]) [s]	Activity (Rattus norvegicus [6])	Activity (Mus musculus [7])	Activity (Mus musculus [10])	Activity (Mus musculus [11])	Time (Mus musculus [18]) [s]	also measured
Cc1c(-c2ccccc2)c2ccccc2n2cnc(C(=O)N(C)Cc3ccccc3)c12	> 1000	–	–	–	–	–	–	–	–	inhibition (Bos taurus [1]): 19%
CCCN(CCC)C(=O)c1cc2c(C(=O)OCC)ncn2c2ccc(F)cc12	0.44	0.8	Active	181.4	Active	Non-toxic	Non-toxic	–	–	Activity (Mus musculus [8]): Active; Time (Mus musculus [9]): 99.6 s
Cc1c(C(=O)N(C)Cc2ccccc2)c2ccccc2n2cnc(C(=O)OC(C)(C)C)c12	2.6	1	inactive	–	–	Non-toxic	Non-toxic	inactive	–	Antagonist activity (Rattus norvegicus [12]): Active; Time (Mus musculus [13]): <=139.2 s; Time (Mus musculus [14]): <=77.9 s; Activity (Mus musculus [15]): inactive
CCCCN(C)C(=O)c1cc2c(C(=O)OC(C)(C)C)ncn2c2ccccc12	1.8	0.62	Active	167.2	Active	Non-toxic	Non-toxic	–	144.8	Time (Mus musculus [16]): 73.5 s; Activity (Mus musculus [17]): Dose-dependent effect
CN1C(=O)CN=C(c2ccccc2)c2cc(Cl)ccc21 [DIAZEPAM]	–	–	–	–	–	–	–	–	–	Activity (Mus musculus [19]): Active; Activity (Brain [20]): 55.9%
CCCN(CCC)C(=O)c1c(C)c2c(C(=O)OCC)ncn2c2ccccc12	1.5	1.3	Active	–	–	Non-toxic	Non-toxic	Active	153.4	Activity (Brain [21]): 44%; Activity (Rattus norvegicus [22]): Active
